Source: ChEMBL document CHEMBL2396525, “Synthesis and anti-HCMV activity of 1-[ω-(phenoxy)alkyl]uracil derivatives and analogues thereof” (Bioorg Med Chem, 2013)
The source made the active and inactive calls. No cut-off for these calls is given here.

Experiments:
[1] = system: Human immunodeficiency virus 2; test: Antiviral activity against HIV2 ROD infected in human CEM cells assessed as inhibition of virus-induced giant cell formation after 4 to 5 days; type: functional, organism-based; conditions: ISOLATE ROD, CCRF-CEM
How it was run: (§1)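 CEM cells at about 3 × 10^5 cells/mL were infected with 100 CCID50 of HIV per mL, with compound dilutions present. They were incubated 4–5 days at 37 °C in humidified CO2, and syncytia were scored microscopically. EC50 is the concentration that inhibits giant cell formation by 50%.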

[2] = system: Human immunodeficiency virus 1; test: Antiviral activity against HIV1 3B infected in human CEM cells assessed as inhibition of virus-induced giant cell formation after 4 to 5 days; type: functional, organism-based; conditions: CCRF-CEM; how it was run: as §1
[3] = system: Feline coronavirus; test: Antiviral activity against Feline coronavirus; type: functional, organism-based
[4] = system: Sindbis virus; test: Antiviral activity against Sindbis virus; type: functional, organism-based
How it was run: (§2)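 Confluent HEL, Vero, HeLa or MDCK cell cultures were inoculated with 100 CCID50 of virus alongside varying compound concentrations. Cytopathicity was scored when it reached completion in untreated virus controls. EC50 is the concentration that reduces virus-induced cytopathogenicity by 50%.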

[5] = system: Punta Toro virus; test: Antiviral activity against Punta Toro virus; type: functional, organism-based; how it was run: as §2
[6] = system: Influenza B virus; test: Antiviral activity against Influenza B virus; type: functional, organism-based
How it was run: (§3)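 The assay was a cell-based cytopathicity inhibition test on confluent monolayers with serial compound dilutions. EC50 was the concentration that reduced virus-induced cytopathicity by 50%.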

[7] = system: Mammalian orthoreovirus 1; test: Antiviral activity against Reovirus-1; type: functional, organism-based; how it was run: as §2
[8] = system: Influenza A virus; test: Antiviral activity against Influenza virus A virus H3N2; type: functional, organism-based; how it was run: as §3
[9] = system: Human respirovirus 3; test: Antiviral activity against Parainfluenza virus 3; type: functional, organism-based; how it was run: as §2
[10] = system: Influenza A virus; test: Antiviral activity against Influenza virus A virus H1N1; type: functional, organism-based; how it was run: as §3
[11] = system: Coxsackievirus B4; test: Antiviral activity against Coxsackie B4 virus; type: functional, organism-based; how it was run: as §2
[12] = system: Vesicular stomatitis virus; test: Antiviral activity against Vesicular stomatitis virus; type: functional, organism-based
[13] = system: Respiratory syncytial virus; test: Antiviral activity against Respiratory syncytial virus Long; type: functional, organism-based; how it was run: as §2
[14] = system: Vaccinia virus; test: Antiviral activity against Vaccinia virus Lederle; type: functional, organism-based; conditions: Orthopoxvirus vaccinia
[15] = system: Human alphaherpesvirus 3; test: Antiviral activity against Varicella-zoster virus YS; type: functional, organism-based
How it was run: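 VZV was assayed by plaque formation. Confluent cell cultures received 10 or 100 PFU with varying compound concentrations, and plaques were recorded once complete in untreated infected controls. EC50 is the concentration that reduces plaque formation by 50%.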

[16] = system: Human alphaherpesvirus 3; test: Antiviral activity against Varicella-zoster virus OKA; type: functional; conditions: strain Oka vaccine
How it was run: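 Confluent cell monolayers were infected with 10 or 100 PFU of VZV in the presence of serial compound dilutions. Plaque formation was recorded once untreated infected controls reached completion. EC50 was the concentration that reduced plaque formation by 50%.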

[17] = system: Human alphaherpesvirus 2; test: Antiviral activity against Herpes simplex virus type 2 Lyons; type: functional, organism-based; how it was run: as §2
[18] = system: Human alphaherpesvirus 2; test: Antiviral activity against Herpes simplex virus type 2 G; type: functional, organism-based; conditions: strain G; how it was run: as §2
[19] = system: Human alphaherpesvirus 1; test: Antiviral activity against thymidine kinase deficient acyclovir-resistant Herpes simplex virus type 1 KOS; type: functional, organism-based
[20] = system: Human alphaherpesvirus 1; test: Antiviral activity against Herpes simplex virus type 1 KOS; type: functional, organism-based; how it was run: as §2
[21] = system: HEL; test: Cytotoxicity against HEL; type: cell-based; conditions: human
[22] = system: Human betaherpesvirus 5; test: Antiviral actiivty against Human herpesvirus 5 Davis infected in HEL assessed as reduction of virus-induced plaque formation; type: functional, organism-based; conditions: Human betaherpesvirus 5, Davis
How it was run: (§4)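 HCMV strains AD-169 and Davis were tested on confluent human embryonic lung fibroblast monolayers infected with 100 PFU in the presence of serial compound concentrations. Plaques were counted once formation was complete in untreated infected controls. EC50 is the concentration that cuts plaque formation by 50%.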

[23] = system: Human betaherpesvirus 5; test: Antiviral actiivty against Human herpesvirus 5 AD169 infected in HEL assessed as reduction of virus-induced plaque formation; type: functional, organism-based; conditions: Human betaherpesvirus 5, AD169; how it was run: as §4
[24] = Cytotoxicity against HEL assessed as minimum cytotoxic concentration required to cause microscopically detectable alteration in cell morphology; type: cell-based; conditions: human, HEL cells

| SMILES | Activity [1] | Activity [2] | Activity [3] | Activity [4] | Activity [5] | Activity [6] | Activity [7] | Activity [8] | Activity [9] | Activity [10] | Activity [11] | Activity [12] | Activity [13] | Activity [14] | Activity [15] | Activity [16] | Activity [17] | Activity [18] | Activity [19] | Activity [20] | further results |
| --- | --- | --- | --- | --- | --- | --- | --- | --- | --- | --- | --- | --- | --- | --- | --- | --- | --- | --- | --- | --- | --- |
| Cc1ccccc1OCCCCCn1ccc(=O)[nH]c1=O | inactive | inactive | inactive | inactive | inactive | inactive | inactive | inactive | inactive | inactive | inactive | inactive | inactive | inactive | inactive | inactive | inactive | inactive | inactive | inactive | CC50 [21]: > 100 µM; EC50 [22]: > 100 µM; EC50 [23]: > 100 µM; MCC [24]: > 100 µM |
| Nc1ccc(OCCCCCn2ccc(=O)[nH]c2=O)cc1 | inactive | inactive | inactive | inactive | inactive | inactive | inactive | inactive | inactive | inactive | inactive | inactive | inactive | inactive | inactive | inactive | inactive | inactive | inactive | inactive | CC50 [21]: > 100 µM; EC50 [22]: 55 µM; EC50 [23]: 55 µM; MCC [24]: > 100 µM |
| Cc1ccc(OCCCCCn2ccc(=O)[nH]c2=O)cc1 | inactive | inactive | inactive | inactive | inactive | inactive | inactive | inactive | inactive | inactive | inactive | inactive | inactive | inactive | inactive | inactive | inactive | inactive | inactive | inactive | CC50 [21]: > 100 µM; EC50 [22]: > 20 µM; EC50 [23]: > 20 µM; MCC [24]: 100 µM |
| Cc1cccc(OCCCCCn2ccc(=O)[nH]c2=O)c1 | inactive | inactive | inactive | inactive | inactive | inactive | inactive | inactive | inactive | inactive | inactive | inactive | inactive | inactive | inactive | inactive | inactive | inactive | inactive | inactive | CC50 [21]: > 100 µM; EC50 [22]: 55 µM; EC50 [23]: 45 µM; MCC [24]: > 100 µM |
| O=c1ccn(CCCCCOc2ccccc2)c(=O)[nH]1 | inactive | inactive | inactive | inactive | inactive | inactive | inactive | inactive | inactive | inactive | inactive | inactive | inactive | inactive | inactive | inactive | inactive | inactive | inactive | inactive | CC50 [21]: > 100 µM; EC50 [22]: > 100 µM; EC50 [23]: > 100 µM; MCC [24]: > 100 µM |
| O=c1[nH]c(=O)n(CCCCCOc2ccc(Br)cc2)cc1Br | inactive | inactive | inactive | inactive | inactive | inactive | inactive | inactive | inactive | inactive | inactive | inactive | inactive | inactive | inactive | inactive | inactive | inactive | inactive | inactive | CC50 [21]: > 100 µM; EC50 [22]: 67 µM; EC50 [23]: 36 µM; MCC [24]: > 100 µM |
| CC(C)c1ccc(OCCCCCn2ccc(=O)[nH]c2=O)cc1 | inactive | inactive | inactive | inactive | inactive | inactive | inactive | inactive | inactive | inactive | inactive | inactive | inactive | inactive | inactive | inactive | inactive | inactive | inactive | inactive | CC50 [21]: > 100 µM; EC50 [22]: 15 µM; EC50 [23]: 25 µM; MCC [24]: 100 µM |
| CC(C)(C)c1ccc(OCCCCCn2ccc(=O)[nH]c2=O)cc1 | inactive | inactive | inactive | inactive | inactive | inactive | inactive | inactive | inactive | inactive | inactive | inactive | inactive | inactive | inactive | inactive | inactive | inactive | inactive | inactive | CC50 [21]: 40 µM; EC50 [22]: 12 µM; EC50 [23]: 14 µM; MCC [24]: 100 µM |
| Cc1cn(CCCCCOc2ccc(Br)cc2)c(=O)[nH]c1=O | inactive | inactive | inactive | inactive | inactive | inactive | inactive | inactive | inactive | inactive | inactive | inactive | inactive | inactive | inactive | inactive | inactive | inactive | inactive | inactive | CC50 [21]: > 100 µM; EC50 [22]: 9 µM; EC50 [23]: 8.9 µM; MCC [24]: 100 µM |
